Results collected from several papers.
Lines come from different studies, so protocols differ.
Target: cGMP-dependent protein kinase 2 (PRKG2, Homo sapiens, UniProt Q13237)
Residues used in one study (Q13237 1-762): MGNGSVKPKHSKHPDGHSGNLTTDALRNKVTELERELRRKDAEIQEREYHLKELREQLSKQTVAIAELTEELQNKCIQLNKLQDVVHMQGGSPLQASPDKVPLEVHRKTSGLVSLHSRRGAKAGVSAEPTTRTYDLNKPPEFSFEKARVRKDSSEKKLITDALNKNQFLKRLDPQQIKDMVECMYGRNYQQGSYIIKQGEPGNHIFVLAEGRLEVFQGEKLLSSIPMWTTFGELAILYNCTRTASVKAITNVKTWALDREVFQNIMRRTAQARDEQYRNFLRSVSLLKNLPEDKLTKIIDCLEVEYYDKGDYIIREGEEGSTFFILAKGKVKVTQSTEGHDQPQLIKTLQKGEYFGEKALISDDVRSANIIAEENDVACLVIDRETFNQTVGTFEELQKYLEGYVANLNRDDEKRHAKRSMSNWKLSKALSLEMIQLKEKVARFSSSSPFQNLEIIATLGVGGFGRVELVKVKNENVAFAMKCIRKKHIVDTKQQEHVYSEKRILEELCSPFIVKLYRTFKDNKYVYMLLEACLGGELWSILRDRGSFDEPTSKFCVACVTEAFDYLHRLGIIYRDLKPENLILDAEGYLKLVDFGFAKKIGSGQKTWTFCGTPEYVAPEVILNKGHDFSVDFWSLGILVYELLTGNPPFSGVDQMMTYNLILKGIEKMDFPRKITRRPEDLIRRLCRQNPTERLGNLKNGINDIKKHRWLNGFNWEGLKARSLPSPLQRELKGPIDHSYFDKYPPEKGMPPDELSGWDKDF

Compound	test	setting	quantity	value
Cc1nn(C)cc1-c1nc2c(N3CCN(Cc4ccc(Cl)cc4)CC3)c(Cl)cnc2[nH]1	binding, competition with immobilised ligand	1 µM	remaining binding	92%
Cn1cc(-c2cc(F)cc(N3CCn4c(cc5c4CCCC5)C3=O)c2CO)cc(Nc2ccc(N3CCN(C4COC4)CC3)cn2)c1=O	enzyme activity, inhibitor	0.1 µM	inhibition	11%
O=c1[nH]c2ccccc2n1C1CCN(Cc2ccc(-c3[nH]c4cc5ncnc5cc4nc3-c3ccccc3)cc2)CC1	cell-free assay	0.5 µM	remaining signal	96.8%
COc1ncccc1-c1cnn2ccc(N3CCN(C(=O)OC(C)C)CC3)nc12	binding, competition with immobilised ligand	1 µM	remaining binding	88%
Cn1cncc1[C@](O)(COc1ccc(C#N)cc1-c1ccc(OC(F)(F)F)cc1)c1ccc(C#N)cc1	cell-free assay, competition with immobilised ligand	1 µM	remaining binding	100%
CC(C)(C)c1cc(C=C(C#N)C#N)cc(Br)c1O	enzyme activity, inhibitor	0.5 µM	remaining activity	87.6%
Nc1ncc(-c2nc(N3CCOCC3)nc(N3CCOCC3)n2)c(C(F)F)n1	binding, competition with immobilised ligand	10 µM	remaining binding	90%
N#CC1(c2ccccn2)CCN(Cc2cc(C(=O)O)c(=O)n3ccccc23)CC1	cell-free assay, competition with immobilised ligand	1 µM	remaining binding	95%
Cn1cc(-c2cccc(N3CCc4c(sc5c4CC(C)(C)C5)C3=O)c2CO)cc(Nc2ccncn2)c1=O	enzyme activity, inhibitor	1 µM	inhibition	2%
